Data from ChEMBL document CHEMBL4184236, “Design, synthesis and biological evaluation of matrine derivatives as potential anticancer agents” (Bioorg Med Chem Lett, 2018).
pIC50: −log10 of the molar value.

Assays:
[1] = tested on: SMMC-7721; assay: Induction of cell cycle arrest in human SMMC7721 cells assessed as accumulation at G2/M phase incubated for 24 hrs by propidium iodide staining based flow cytometry; format: functional
[2] = tested on: SMMC-7721; assay: Induction of apoptosis in human SMMC7721 cells assessed as late apoptotic cells level at 5 uM incubated for 24 hrs by Annexin V-FITC/PI dual staining based flow cytometry (reference value: 0.88%); format: functional
Method in brief: (§1)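 CNE2 and SMMC-7721 cells were treated for 24 h at 0, 5, 10 or 30 µM, or at 0, 10, 20 or 50 µM depending on compound. Cells were stained with Annexin V-FITC/propidium iodide and quantified by flow cytometry. Apoptotic cells were counted as AV+/PI− (lower right) plus AV+/PI+ (upper right) quadrants.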

[3] = tested on: CNE-2; assay: Induction of apoptosis in human CNE2 cells assessed as necrotic cells level at 10 uM incubated for 24 hrs by Annexin V-FITC/PI dual staining based flow cytometry (reference value: 3.43%); format: functional; method in brief: as §1
[4] = tested on: SMMC-7721; assay: Induction of cell cycle arrest in human SMMC7721 cells assessed as accumulation at G2/M phase at 10 uM incubated for 24 hrs by propidium iodide staining based flow cytometry (reference value: 18.4%); format: functional
[5] = tested on: SMMC-7721; assay: Anticancer activity against human SMMC7721 cells assessed as reduction in cell viability incubated for 48 hrs MTT assay; format: functional, cell-based; conditions: SMMC-7721, 48 h
Method in brief: (§2)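 MTT assay on human hepatocarcinoma SMMC-7721, lung carcinoma A549 and nasopharyngeal carcinoma CNE2 cells, with matrine as comparator and cisplatin as positive control. IC50 is the concentration that lowers optical density of treated cells by 50% versus untreated cells, given as the mean ± SD of three experiments.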

[6] = tested on: SMMC-7721; assay: Induction of apoptosis in human SMMC7721 cells assessed as necrotic cells level at 10 uM incubated for 24 hrs by Annexin V-FITC/PI dual staining based flow cytometry (reference value: 2.47%); format: functional; method in brief: as §1
[7] = tested on: SMMC-7721; assay: Induction of apoptosis in human SMMC7721 cells assessed as late apoptotic cells level at 10 uM incubated for 24 hrs by Annexin V-FITC/PI dual staining based flow cytometry (reference value: 0.88%); format: functional; method in brief: as §1
[8] = tested on: CNE-2; assay: Induction of apoptosis in human CNE2 cells assessed as late apoptotic cells level at 30 uM incubated for 24 hrs by Annexin V-FITC/PI dual staining based flow cytometry (reference value: 1.37%); format: functional; method in brief: as §1
[9] = tested on: SMMC-7721; assay: Induction of cell cycle arrest in human SMMC7721 cells assessed as accumulation at S phase at 5 uM incubated for 24 hrs by propidium iodide staining based flow cytometry (reference value: 17.2%); format: functional
[10] = tested on: CNE-2; assay: Induction of apoptosis in human CNE2 cells assessed as viable cells level at 5 uM incubated for 24 hrs by Annexin V-FITC/PI dual staining based flow cytometry (reference value: 91.6%); format: functional; method in brief: as §1
[11] = tested on: SMMC-7721; assay: Induction of cell cycle arrest in human SMMC7721 cells assessed as accumulation at subG1 phase at 30 uM incubated for 24 hrs by propidium iodide staining based flow cytometry (reference value: 0.33%); format: functional
[12] = tested on: CNE-2; assay: Induction of apoptosis in human CNE2 cells assessed as late apoptotic cells level at 10 uM incubated for 24 hrs by Annexin V-FITC/PI dual staining based flow cytometry (reference value: 1.37%); format: functional; method in brief: as §1
[13] = tested on: SMMC-7721; assay: Induction of cell cycle arrest in human SMMC7721 cells assessed as accumulation at G0-G1 phase at 30 uM incubated for 24 hrs by propidium iodide staining based flow cytometry (reference value: 64.1%); format: functional
[14] = tested on: CNE-2; assay: Induction of apoptosis in human CNE2 cells assessed as early apoptotic cells level at 10 uM incubated for 24 hrs by Annexin V-FITC/PI dual staining based flow cytometry (reference value: 3.56%); format: functional; method in brief: as §1
[15] = tested on: CNE-2; assay: Anticancer activity against human CNE2 cells assessed as reduction in cell viability incubated for 48 hrs MTT assay; format: functional, cell-based; conditions: CNE-2, 48 h; method in brief: as §2
[16] = tested on: CNE-2; assay: Induction of cell cycle arrest in human CNE2 cells assessed as accumulation at S phase at 30 uM incubated for 24 hrs by propidium iodide staining based flow cytometry (reference value: 10.3%); format: functional
[17] = tested on: CNE-2; assay: Induction of apoptosis in human CNE2 cells assessed as necrotic cells level at 30 uM incubated for 24 hrs by Annexin V-FITC/PI dual staining based flow cytometry (reference value: 3.43%); format: functional; method in brief: as §1
[18] = tested on: SMMC-7721; assay: Induction of cell cycle arrest in human SMMC7721 cells assessed as accumulation at S phase at 10 uM incubated for 24 hrs by propidium iodide staining based flow cytometry (reference value: 17.2%); format: functional
[19] = tested on: CNE-2; assay: Induction of cell cycle arrest in human CNE2 cells assessed as accumulation at S phase at 10 uM incubated for 24 hrs by propidium iodide staining based flow cytometry (reference value: 10.3%); format: functional
[20] = tested on: CNE-2; assay: Induction of cell cycle arrest in human CNE2 cells assessed as accumulation at subG1 phase at 10 uM incubated for 24 hrs by propidium iodide staining based flow cytometry (reference value: 0.55%); format: functional
[21] = tested on: CNE-2; assay: Induction of cell cycle arrest in human CNE2 cells assessed as accumulation at G0-G1 phase at 30 uM incubated for 24 hrs by propidium iodide staining based flow cytometry (reference value: 69.3%); format: functional
[22] = tested on: SMMC-7721; assay: Induction of apoptosis in human SMMC7721 cells assessed as necrotic cells level at 30 uM incubated for 24 hrs by Annexin V-FITC/PI dual staining based flow cytometry (reference value: 2.47%); format: functional; method in brief: as §1
[23] = tested on: SMMC-7721; assay: Induction of cell cycle arrest in human SMMC7721 cells assessed as accumulation at subG1 phase at 10 uM incubated for 24 hrs by propidium iodide staining based flow cytometry (reference value: 0.33%); format: functional
[24] = tested on: SMMC-7721; assay: Induction of apoptosis in human SMMC7721 cells assessed as early apoptotic cells level at 30 uM incubated for 24 hrs by Annexin V-FITC/PI dual staining based flow cytometry (reference value: 1.36%); format: functional; method in brief: as §1

For COc1cc(Cn2cccc2/C=C2\CC[C@@H]3[C@H]4CCCN5CCC[C@@H](CN3C2=O)[C@@H]45)cc(OC)c1, the Activity [1] was “Dose-dependent effect”, the Activity [2] was 4.06% and the Activity [3] was 5.22%. The Activity [4] was 78.9%, the pIC50 [5] was 5.33 and the Activity [6] was 6.65%. The Activity [7] was 18.5%, the Activity [8] was 16% and the Activity [9] was 7.92%. It also gave an Activity [10] of 85.5%, an Activity [11] of 3.08% and an Activity [12] of 8.94%. The Activity [13] was 8.58%, the Activity [14] was 25.1% and the pIC50 [15] was 5.45. For the same compound, the Activity [16] was 4.8%, the Activity [17] was 6.5% and the Activity [18] was 8.92%. The Activity [19] was 2.43%, the Activity [20] was 4.35% and the Activity [21] was 9.89%. It also gave an Activity [22] of 3.67%, an Activity [23] of 6.61% and an Activity [24] of 33.1%.
